Data from ChEMBL document CHEMBL4266062, “Discovery of JND3229 as a New EGFRC797S Mutant Inhibitor with In Vivo Monodrug Efficacy” (ACS Med Chem Lett, 2018).
Activity calls are given as the source filed them. The rule behind the calls is not given here.

Experiments:
[1] = test system: Mus musculus; experiment: Toxicity in Balb/c mouse implanted with mouse BAF3-EGFR 19D/T790M/C797S mutant cells assessed as change in body weight at 10 mg/kg, ip administered twice daily for 10 days measured every 2 to 3 days during compound dosing; type: organism-based; details: in vivo
Procedure, shortened: (§1)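 BALB/c mice with established BaF3-EGFR19D/T790M/C797S xenografts (n = 6); 10 mg/kg in 0.5% HPMC ip twice daily for 10 days versus vehicle. Relative tumor volume and body weight recorded every 2–3 days. TGI taken on the final treatment day versus control; Student's t test.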

[2] = test system: BaF3; experiment: Antitumor activity against mouse BAF3 cells harboring EGFR 19D/T790M/C797S mutant implanted in Balb/c mouse assessed as tumor growth inhibition at 10 mg/kg, ip administered twice daily for 10 days relative to control; type: functional; details: 240 h, read-out: TGI; procedure, shortened: as §1
[3] = test system: Epidermal growth factor receptor (Homo sapiens), P00533 [UNDEFINED MUTATION]; experiment: Inhibition of EGFR 19D/T790M/C797S mutant (unknown origin) expressed in mouse BAF3 cells assessed as reduction in EGF-induced receptor phosphorylation preincubated for 2 hrs followed by EGF stimulation for 15 mins by Western blot analysis; type: cell-based
Procedure, shortened: (§2)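 BaF3 cells stably transfected with the mutant EGFR were treated for 2 h across a range of compound concentrations, then stimulated with EGF for 15 min. Cell lysates were collected, and EGFR phosphorylation was read out by Western blot.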

[4] = test system: BaF3; experiment: Antiproliferative activity against mouse BAF3 cells harboring EGFR 19D/T790M/C797S mutant after 72 hrs by resazurin dye based assay; type: functional, cell-based; details: BaF3, 72 h
[5] = test system: A-431; experiment: Antiproliferative activity against human A431 cells harboring wild type EGFR after 72 hrs by resazurin dye based assay; type: functional, cell-based; details: A-431, 72 h
[6] = test system: Epidermal growth factor receptor (Homo sapiens), P00533 [L858R,T790M,C797S]; experiment: Inhibition of EGFR T790M/L858R/C797S mutant (unknown origin) expressed in mouse BAF3 cells assessed as reduction in EGF-induced receptor phosphorylation preincubated for 2 hrs followed by EGF stimulation for 15 mins by Western blot analysis; type: cell-based; procedure, shortened: as §2
[7] = test system: Mus musculus; experiment: In vivo inhibition of EGFR phosphorylation in tumor of Balb/c mouse implanted with mouse BAF3-EGFR 19D/T790M/C797S mutant cells at 10 mg/kg, ip administered twice daily for 10 days by H and E staining based IHC analysis; type: functional, organism-based
Procedure, shortened: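 Xenograft tumor sections taken from the 10 mg/kg ip twice-daily treated mice and controls. Sections stained with H&E and anti-p-EGFR antibody. p-EGFR labeling quantified as relative integrated optical density; Student's t test versus control.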

[8] = test system: NCI-H1975; experiment: Antiproliferative activity against human NCI-H1975 cells harboring EGFR L858R/T790M mutant after 72 hrs by resazurin dye based assay; type: functional, cell-based; details: NCI-H1975, 72 h
[9] = test system: BaF3; experiment: Antiproliferative activity against mouse BAF3 cells harboring EGFR L858R/T790M/C797S mutant after 72 hrs by resazurin dye based assay; type: functional, cell-based; details: BaF3, 72 h
[10] = target: Epidermal growth factor receptor (Homo sapiens, UniProt P00533, C797S/L858R/T790M); experiment: Inhibition of recombinant human C-terminal His-tagged/N-terminal GST-tagged EGFR (668 to 1210 residues) T790M/L858R/C797S mutant using poly (Glu,Tyr) 4:1 as substrate after 1 hr by ELISA
[11] = target: Epidermal growth factor receptor (Homo sapiens, UniProt P00533, L858R/T790M); experiment: Inhibition of recombinant human EGFR T790M/L858R double mutant using poly (Glu,Tyr) 4:1 as substrate after 1 hr by ELISA
[12] = test system: BaF3; experiment: Antitumor activity against mouse BAF3 cells harboring EGFR 19D/T790M/C797S mutant implanted in Balb/c mouse assessed as tumor growth inhibition at 60 mg/kg, po administered once daily via gavage for 10 days co-treated with cetuximab once every other day relative to control; type: functional; details: 240 h, read-out: TGI
Procedure, shortened: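 Same BaF3-EGFR19D/T790M/C797S xenograft in BALB/c mice (n = 6). Positive-control regimen: 60 mg/kg in 10% NMP/90% PEG300 by oral gavage once daily, plus cetuximab 1 mg/kg in 0.9% NaCl/water ip every other day. Relative tumor volume measured every 2–3 days. TGI taken on the final treatment day versus control; Student's t test.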

Chain of Epidermal growth factor receptor (Homo sapiens, UniProt P00533, C797S/L858R/T790M) (P00533 25-1210 T790M/C797S/L858R limits assumed): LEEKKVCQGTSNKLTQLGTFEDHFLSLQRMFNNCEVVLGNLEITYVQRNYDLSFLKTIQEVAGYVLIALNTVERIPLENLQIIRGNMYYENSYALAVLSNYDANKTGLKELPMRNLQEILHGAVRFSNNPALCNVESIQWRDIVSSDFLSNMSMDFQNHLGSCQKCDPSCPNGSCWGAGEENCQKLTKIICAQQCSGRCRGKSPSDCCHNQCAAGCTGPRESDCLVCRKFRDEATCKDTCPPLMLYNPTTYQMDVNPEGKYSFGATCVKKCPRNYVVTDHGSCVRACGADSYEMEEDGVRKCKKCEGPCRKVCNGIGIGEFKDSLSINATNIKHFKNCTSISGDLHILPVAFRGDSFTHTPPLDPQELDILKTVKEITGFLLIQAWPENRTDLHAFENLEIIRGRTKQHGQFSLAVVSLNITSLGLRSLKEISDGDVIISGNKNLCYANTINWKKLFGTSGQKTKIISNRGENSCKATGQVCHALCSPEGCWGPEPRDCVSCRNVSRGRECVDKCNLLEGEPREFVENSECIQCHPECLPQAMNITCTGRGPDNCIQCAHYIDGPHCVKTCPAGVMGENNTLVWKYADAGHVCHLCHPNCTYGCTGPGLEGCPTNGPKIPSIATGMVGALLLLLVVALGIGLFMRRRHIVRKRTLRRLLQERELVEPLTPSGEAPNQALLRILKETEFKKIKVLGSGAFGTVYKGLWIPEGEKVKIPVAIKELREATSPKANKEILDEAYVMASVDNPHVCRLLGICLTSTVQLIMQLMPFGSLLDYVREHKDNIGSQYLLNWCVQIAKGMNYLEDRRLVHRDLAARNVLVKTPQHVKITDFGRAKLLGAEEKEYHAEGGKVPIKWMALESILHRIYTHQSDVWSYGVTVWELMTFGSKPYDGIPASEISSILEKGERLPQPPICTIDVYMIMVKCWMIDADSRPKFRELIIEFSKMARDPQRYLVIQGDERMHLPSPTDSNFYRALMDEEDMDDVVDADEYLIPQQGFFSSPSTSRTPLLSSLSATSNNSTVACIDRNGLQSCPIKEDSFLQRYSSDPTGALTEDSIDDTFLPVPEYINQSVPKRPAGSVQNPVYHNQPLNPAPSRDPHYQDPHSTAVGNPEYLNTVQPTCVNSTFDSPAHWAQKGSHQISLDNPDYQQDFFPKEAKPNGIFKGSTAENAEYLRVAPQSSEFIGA
Chain of Epidermal growth factor receptor (Homo sapiens), P00533 [UNDEFINED MUTATION] (P00533 whole entry, looked up, stated change not applied): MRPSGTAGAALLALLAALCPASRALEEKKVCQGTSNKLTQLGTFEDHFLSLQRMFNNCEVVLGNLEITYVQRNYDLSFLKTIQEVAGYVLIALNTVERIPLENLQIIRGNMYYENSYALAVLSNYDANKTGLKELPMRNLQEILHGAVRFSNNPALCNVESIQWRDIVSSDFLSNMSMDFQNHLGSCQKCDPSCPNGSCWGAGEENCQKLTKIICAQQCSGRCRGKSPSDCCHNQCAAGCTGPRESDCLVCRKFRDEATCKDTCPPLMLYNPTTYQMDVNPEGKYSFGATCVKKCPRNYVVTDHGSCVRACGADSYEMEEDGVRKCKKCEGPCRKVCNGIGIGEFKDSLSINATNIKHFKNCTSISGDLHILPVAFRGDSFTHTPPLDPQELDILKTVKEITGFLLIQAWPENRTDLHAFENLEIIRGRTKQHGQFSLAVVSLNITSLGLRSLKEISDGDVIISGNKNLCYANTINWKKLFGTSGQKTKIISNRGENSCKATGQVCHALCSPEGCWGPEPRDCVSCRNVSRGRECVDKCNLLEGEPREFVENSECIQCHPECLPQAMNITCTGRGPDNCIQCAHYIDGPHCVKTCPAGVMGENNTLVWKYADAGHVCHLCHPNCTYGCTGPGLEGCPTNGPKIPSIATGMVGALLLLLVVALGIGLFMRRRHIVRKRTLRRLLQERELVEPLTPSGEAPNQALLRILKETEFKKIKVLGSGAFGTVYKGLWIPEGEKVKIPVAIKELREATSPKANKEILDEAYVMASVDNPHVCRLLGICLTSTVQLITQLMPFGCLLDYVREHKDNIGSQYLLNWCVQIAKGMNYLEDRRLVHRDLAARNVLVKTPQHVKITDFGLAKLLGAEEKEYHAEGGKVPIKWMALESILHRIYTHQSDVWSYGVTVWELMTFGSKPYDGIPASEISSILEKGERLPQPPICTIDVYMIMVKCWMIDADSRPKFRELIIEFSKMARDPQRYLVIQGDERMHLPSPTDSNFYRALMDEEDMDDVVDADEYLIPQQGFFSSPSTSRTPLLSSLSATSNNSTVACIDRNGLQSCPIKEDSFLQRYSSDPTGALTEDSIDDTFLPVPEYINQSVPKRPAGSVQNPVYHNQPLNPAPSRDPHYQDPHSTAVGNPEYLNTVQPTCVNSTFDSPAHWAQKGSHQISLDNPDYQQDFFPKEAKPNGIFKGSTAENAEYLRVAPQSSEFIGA
Chain of Epidermal growth factor receptor (Homo sapiens), P00533 [L858R,T790M,C797S] (P00533 whole entry T790M/C797S/L858R): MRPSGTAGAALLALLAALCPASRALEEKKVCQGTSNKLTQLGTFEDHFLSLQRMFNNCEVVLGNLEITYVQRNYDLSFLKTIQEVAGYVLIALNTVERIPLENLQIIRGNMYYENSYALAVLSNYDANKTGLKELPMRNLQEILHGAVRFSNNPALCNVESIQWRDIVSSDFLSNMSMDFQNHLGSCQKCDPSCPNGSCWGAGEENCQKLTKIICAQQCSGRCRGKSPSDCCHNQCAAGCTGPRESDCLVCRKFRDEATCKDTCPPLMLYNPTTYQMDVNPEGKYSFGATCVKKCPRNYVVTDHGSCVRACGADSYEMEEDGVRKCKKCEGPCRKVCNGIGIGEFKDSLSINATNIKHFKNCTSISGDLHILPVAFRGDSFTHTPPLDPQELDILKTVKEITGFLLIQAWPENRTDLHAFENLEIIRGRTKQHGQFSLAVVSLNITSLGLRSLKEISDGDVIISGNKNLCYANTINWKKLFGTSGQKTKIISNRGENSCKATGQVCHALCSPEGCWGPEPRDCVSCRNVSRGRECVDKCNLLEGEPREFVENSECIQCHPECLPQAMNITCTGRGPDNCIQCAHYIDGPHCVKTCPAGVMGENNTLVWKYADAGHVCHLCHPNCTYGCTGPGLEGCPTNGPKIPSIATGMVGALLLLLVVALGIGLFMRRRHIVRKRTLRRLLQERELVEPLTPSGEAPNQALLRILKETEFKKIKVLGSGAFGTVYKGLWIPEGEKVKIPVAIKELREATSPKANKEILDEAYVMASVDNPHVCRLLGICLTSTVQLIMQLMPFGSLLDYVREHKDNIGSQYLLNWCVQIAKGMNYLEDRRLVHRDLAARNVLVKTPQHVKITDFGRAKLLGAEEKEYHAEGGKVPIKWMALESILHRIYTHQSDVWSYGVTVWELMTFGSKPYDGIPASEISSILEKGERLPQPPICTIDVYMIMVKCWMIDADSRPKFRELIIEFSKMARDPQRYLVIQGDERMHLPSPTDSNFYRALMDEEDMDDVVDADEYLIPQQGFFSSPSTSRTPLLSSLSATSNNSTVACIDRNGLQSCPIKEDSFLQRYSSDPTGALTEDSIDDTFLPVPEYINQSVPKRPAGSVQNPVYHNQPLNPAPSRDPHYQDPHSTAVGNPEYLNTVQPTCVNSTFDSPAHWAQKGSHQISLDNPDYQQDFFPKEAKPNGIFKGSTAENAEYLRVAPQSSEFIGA
Chain of Epidermal growth factor receptor (Homo sapiens, UniProt P00533, L858R/T790M) (P00533 25-1210 T790M/L858R limits assumed): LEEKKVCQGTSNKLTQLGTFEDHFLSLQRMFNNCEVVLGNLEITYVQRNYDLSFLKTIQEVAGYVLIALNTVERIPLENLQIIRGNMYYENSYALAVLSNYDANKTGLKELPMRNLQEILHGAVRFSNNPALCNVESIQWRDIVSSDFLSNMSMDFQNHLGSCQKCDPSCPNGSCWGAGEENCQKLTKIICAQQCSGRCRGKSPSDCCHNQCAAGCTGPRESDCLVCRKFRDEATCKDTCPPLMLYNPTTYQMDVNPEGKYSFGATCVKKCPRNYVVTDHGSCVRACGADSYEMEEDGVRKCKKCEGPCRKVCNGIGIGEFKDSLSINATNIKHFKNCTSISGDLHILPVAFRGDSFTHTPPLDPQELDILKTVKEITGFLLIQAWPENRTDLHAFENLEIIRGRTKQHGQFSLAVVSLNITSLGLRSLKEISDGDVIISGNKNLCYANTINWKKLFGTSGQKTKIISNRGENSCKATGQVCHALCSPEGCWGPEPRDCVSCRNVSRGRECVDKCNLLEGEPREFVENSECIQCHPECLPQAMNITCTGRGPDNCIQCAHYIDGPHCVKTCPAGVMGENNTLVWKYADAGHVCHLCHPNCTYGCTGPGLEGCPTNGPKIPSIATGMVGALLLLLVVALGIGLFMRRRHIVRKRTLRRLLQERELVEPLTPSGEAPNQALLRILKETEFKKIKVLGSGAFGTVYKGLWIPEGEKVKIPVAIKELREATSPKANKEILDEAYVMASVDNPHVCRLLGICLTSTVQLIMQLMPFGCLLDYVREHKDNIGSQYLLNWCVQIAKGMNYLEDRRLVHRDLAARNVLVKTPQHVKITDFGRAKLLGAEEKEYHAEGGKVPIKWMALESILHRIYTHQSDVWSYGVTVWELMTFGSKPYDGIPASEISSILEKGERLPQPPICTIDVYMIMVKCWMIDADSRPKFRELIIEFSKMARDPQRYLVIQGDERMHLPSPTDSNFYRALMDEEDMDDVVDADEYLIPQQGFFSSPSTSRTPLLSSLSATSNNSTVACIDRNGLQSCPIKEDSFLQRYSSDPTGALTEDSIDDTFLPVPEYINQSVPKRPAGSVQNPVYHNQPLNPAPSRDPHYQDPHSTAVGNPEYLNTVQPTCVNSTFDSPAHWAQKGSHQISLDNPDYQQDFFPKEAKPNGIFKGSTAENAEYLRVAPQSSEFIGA

Row | Structure (SMILES) | IC50 [4] | IC50 [5] | IC50 [8] | IC50 [9] | further results
1 | CCC(=O)N[C@H]1CC[C@H](N2C(=O)N(c3ccccc3Cl)Cc3cnc(Nc4ccc(N5CCN(C)CC5)c(C)c4)nc32)CC1 | 320 nM | 270 nM | 310 nM | 510 nM | Activity [1]: Non-Toxic; inhibition in vivo at 10 mg/kg [2]: 42.2%; inhibition [3]: Dose-dependent effect; inhibition [6]: Dose-dependent effect; inhibition [7]: Active
2 | N#Cc1ccc(O)c(-c2nc(NCc3cnccn3)c3ccccc3n2)c1 |  |  |  |  | IC50 [10]: 85.2 nM; IC50 [11]: 367 nM
3 | O=C(Nc1nccs1)C(c1cc(F)ccc1O)N1Cc2ccccc2C1=O (centres undefined) |  |  |  |  | inhibition in vivo at 60 mg/kg [12]: 22.3%
4 | COc1cc(N2CCC(N3CCN(C)CC3)CC2)ccc1Nc1ncc(Cl)c(Nc2ccccc2P(C)(C)=O)n1 [BRIGATINIB] | 260 nM |  | 1090 nM | 420 nM | 
5 | C=CC(=O)Nc1cc(Nc2nccc(-c3cn(C)c4ccccc34)n2)c(OC)cc1N(C)CCN(C)C [OSIMERTINIB] | 4610 nM | […] | […] | 5150 nM | 
